Compound activity as filed in PubChem BioAssay.
In the library only some 4.2% were active in any assay of this set; here they are far more common.
GalR3 antagonist: blocks the human galanin receptor 3; HEK293 GalR3-CNG cAMP membrane potential fluorescence; galR3 body fused to GalR1 C-terminus; inhibition, % at 3 µM; hit rate 0.44% among 360,000;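 active means inhibition above the screen-wide average plus 3 SD, cut at about 13% in these data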;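 further: forskolin and galanin both at EC90 stimulate the cells; cAMP rise reported by CNG channel membrane potential dye signal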
Target sequence (O60755 1-299 limits assumed): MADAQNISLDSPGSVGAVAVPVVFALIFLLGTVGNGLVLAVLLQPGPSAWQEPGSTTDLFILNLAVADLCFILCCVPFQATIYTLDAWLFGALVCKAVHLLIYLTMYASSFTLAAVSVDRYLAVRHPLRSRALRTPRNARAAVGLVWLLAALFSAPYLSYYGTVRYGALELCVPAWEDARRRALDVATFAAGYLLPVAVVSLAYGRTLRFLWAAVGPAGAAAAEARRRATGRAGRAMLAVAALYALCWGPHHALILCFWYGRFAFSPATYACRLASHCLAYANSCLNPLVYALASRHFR
TAAR1 antagonist: antagonists of human TAAR1. Q96RJ0. CHO RD-HGA16 TAAR1, Fluo-8 calcium fluorescence, antagonist. inhibition, % at 3 µM. hit rate 1.5% among 360,000;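 active means inhibition above a per-plate cutoff, the mean inhibition of test compounds on that plate plus 3 SD, cut at about 49% in these data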
Target sequence (Q96RJ0 whole entry, looked up): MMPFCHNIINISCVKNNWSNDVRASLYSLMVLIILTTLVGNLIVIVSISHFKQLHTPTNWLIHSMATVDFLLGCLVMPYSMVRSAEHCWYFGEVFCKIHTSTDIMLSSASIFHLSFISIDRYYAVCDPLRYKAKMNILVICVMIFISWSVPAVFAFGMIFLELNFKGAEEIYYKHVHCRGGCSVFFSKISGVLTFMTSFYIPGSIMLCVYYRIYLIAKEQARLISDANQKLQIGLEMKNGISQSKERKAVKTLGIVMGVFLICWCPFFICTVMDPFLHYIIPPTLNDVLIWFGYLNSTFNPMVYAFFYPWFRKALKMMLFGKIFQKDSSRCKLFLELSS
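Test system – hTAAR1-expressing CHO RD-HGA16 cells, Gα16-coupled · Also added – β-PEA at EC80 concentration, post-compound challenge · Compound – 3 µM, single point · Incubation – dye loading 75 min at 37 °C, then 30 min room temperature · Measured by – Fluo-8 intracellular calcium dye fluorescence, real-time kinetic reads · Benchmarks – vehicle and agonist controls · Replicates – singlicate, one well per test compound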
TAAR1 agonist: human TAAR1 agonism; CHO RD-HGA16 TAAR1, Fluo-8 calcium fluorescence; vehicle wells 0%, saturating PEA agonist 100%; activation, % at 3 µM; hit rate 0.99% among 360,000; AID 624467;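 active means activation above the mean activation of all test compounds in the run plus 3 SD, cut at about 38% in these data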
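Signal – calcium-sensitive Fluo-8 signal, excitation 470-495, emission 515-575 nm · System – RD-HGA16 (CHO) cells co-expressing Gα16 and hTAAR1 · Incubation – 17-24 h seeding, 75 min 37 °C dye, 30 min RT · Compound dosing – 3 µM single concentration · Repeats – no replicates (n 1)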
CHO parental Ca: counter-screen: ATP calcium response change in parental CHO cells. hit rate 0.63% among 330,000. parental CHO-K1, ATP-induced calcium, Fluo-8 fluorescence. inhibition, % at 5.6 µM;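 active means inhibition above that plate's mean sample inhibition plus 3 SD, cut at about 26% in these data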
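Measured by: calcium-sensitive Fluo-8 fluorescence / Test system: CHO parental line / Controls: ATP-challenged DMSO wells low, unchallenged DMSO wells high / Measure: % inhibition / Compound: single nominal dose of 5.6 µM per compound / Replicates: single well per compound, no replicates / Reagent: ATP as calcium-mobilizing challenge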
OX1R antag-1: antagonists of human orexin 1 receptor | CHO/OX1R cells, Fluo-8 calcium fluorescence, orexin A | hit rate 0.43% among 330,000 | AID 434989 | O43613 | inhibition, % at 5 µM;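 active means inhibition above its plate's threshold, mean inhibition of all tested compounds on the plate plus 3 SD, cut at about 37% in these data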
OX1R antag-2: OX1R (human) antagonism. O43613. OX1R-expressing cells, FRET antagonist read-out. inhibition, % at 6.6 µM. hit rate 1.8% among 330,000; in the data active means inhibition mostly above about 38%, no sharp cut-off; inactive means mostly below about 40%
Numbers stand for hits; - = inactive; . = not tested or not shown.

SMILES | GalR3 antagonist | TAAR1 antagonist | TAAR1 agonist | CHO parental Ca | OX1R antag-1 | OX1R antag-2
CCN(CC(=O)Nc1ccccc1C(F)(F)F)C(=O)CCc1nc2sc3c(c2c(=O)[nH]1)CCCC3 | - | - | - | - | - | 42
O=C(Nc1cccnc1)Nc1cccc([N+](=O)[O-])c1 | - | - | - | - | - | -
Cc1ccc(C(=O)NC(C)c2ccc(F)cc2)cc1 (stereo unspecified) | - | - | - | - | - | -
Fc1ccc(NC(=S)Nc2cccnc2)cc1 | - | - | - | - | - | -
NS(=O)(=O)c1cccc(NS(=O)(=O)c2ccc(/C=C/C(=O)OCC(=O)c3ccc(Br)cc3)cc2)c1 | - | - | - | 25 | - | -
CCc1nc2ccc(C(=O)Nc3cc(-c4ccccc4)ccc3OC)cn2c1N(C)Cc1nccs1 | - | 54 | - | . | . | .
CCCc1ccc(Oc2cn[nH]c2-c2ccc(O)cc2O)cc1 | - | - | - | 34.7 | - | -
Cc1nnc(N/N=C/c2cc([N+](=O)[O-])c(N3CCC(C)CC3)cc2N2CCC(C)CC2)n1N | - | - | - | - | - | 145.8
CCSc1cc(C)nc2c(-c3ccccc3)cnn12 | - | - | - | - | - | 59.5
CCC(C)[C@H](NC(=O)[C@@H]1Cc2ccccc2CN1)C(=O)NCc1ccc(C)cc1 (stereo partly specified) | - | - | - | . | . | .
O=C(Cc1ccc(Cl)cc1)Nc1nc2ccccc2[nH]1 | - | - | 39 | - | - | -
CN(CC(=O)Nc1ccc(Cl)c(C(F)(F)F)c1)C(=O)C1CC(=O)N(CCc2ccccc2)C1 (stereo unspecified) | - | 50 | - | . | . | .
O=C(N/N=C/c1ccc([N+](=O)[O-])cc1)c1ccc(NS(=O)(=O)c2cccs2)cc1 | - | - | - | - | - | -
CC(=O)Nc1cccc(NC(=O)c2cccc3cccnc23)c1 | - | - | - | - | - | 71
O=C(Cc1ccccc1)Nc1ccc(NC(=O)C2CC2)nc1 | - | - | - | - | - | -
CCNC(=O)N(C)c1c(CC)nc2ccc(C(=O)Nc3cccc(OCC(=O)N(C)C)c3)cn12 | - | - | - | . | . | .
COc1cc(/C=C2\C(=N)N3N=C(S(C)(=O)=O)SC3=NC2=O)ccc1OCCOc1ccccc1C | - | - | - | - | - | -
CCc1nc(N2CCN(C(=O)c3ccco3)CC2)c2oc3ccccc3c2n1 | - | - | - | - | - | 51
CCOC(=O)c1nn(-c2cccc(OC)c2)c(-c2ccccc2)c1C(=O)c1ccccc1 | - | 56 | - | - | - | 55
COc1ccc(NC(=O)C2C3C=CC(C3)C2C(=O)NCc2ccco2)cc1 (stereo unspecified) | - | - | - | - | - | -
O=C(NN1c2ccccc2CCc2ccccc21)c1ccccc1Br | - | - | - | - | - | 66
Cc1ccn(C(=O)c2cc3c(C)nn(-c4ccccc4)c3s2)n1 | . | . | . | - | - | -
CN1CCN(S(=O)(=O)c2ccc(NC(=S)NC(=O)c3ccc(Cl)cc3)cc2)CC1 | - | - | - | . | . | .
C=CCN(C(=O)OC(C)(C)C)S(=O)(=O)NCc1ccccc1 | - | - | - | - | - | -
O=C(O)COc1ccc(S(=O)(=O)N2CCCC2)cc1 | - | - | - | - | - | -
SMILES | GalR3 antagonist | TAAR1 antagonist | TAAR1 agonist | CHO parental Ca | OX1R antag-1 | OX1R antag-2
CCOC(=O)c1c(NC(=O)CSc2nnc(-c3c[nH]c4ccccc34)n2C)sc2c1CCCC2 | . | - | - | - | - | -
Cc1ccc2c(c1)S(=O)(=O)N(C)C(c1ccccc1)=C2 | - | 53 | - | . | . | .
COc1cc(/C=c2\sc3n(c2=O)CCCN=3)ccc1O | - | - | - | - | - | -
COc1ccc(-n2nc(C(=O)NCC(=O)N(C)Cc3ccccc3)c3ccccc3c2=O)cc1 | - | - | - | - | - | -
COc1cccc(-c2cc(C(=O)Nc3ccc(OC)c(OC)c3)no2)c1 | - | - | - | - | - | 84
O=[N+]([O-])c1ccc(N2CCN(C(=S)NC3CCCCC3)CC2)cc1 | - | 52 | - | 33 | 49 | -
O=C1Nc2ccccc2N=C(c2ccc3c(c2)OCO3)C1N(CCc1ccccc1)C(=O)CSc1ncccn1 (stereo unspecified) | - | - | 41.3 | . | . | .
COc1ccc(C(=O)CSc2nnc(CN3CCCCC3)n2-c2ccc(F)cc2)cc1 | - | - | 47 | - | - | -
CCOC(=O)/C(N=Nc1ccc(C(=O)O)cc1[N+](=O)[O-])=C(\C)O | - | - | - | - | - | -
Cc1cccc(/N=C/c2c(O)[nH]c3ccccc23)n1 | - | - | - | - | - | -
O=C(CN1C(=O)NC2(CCCC2)C1=O)NCCN1C(=O)S/C(=C\c2ccccc2F)C1=O | - | - | - | - | - | 51
O=C(Nc1ccccc1O)c1ccc2c(c1)C(=O)N(Cc1ccco1)C2=O | - | 51 | - | . | . | .
C=C(C)COc1ccc(-c2[nH]ncc2-c2ccc(OC)cc2)c(O)c1 | - | - | - | 41.6 | - | -
CC1(C)C(=O)Nc2ccccc2N1C(=O)COC(=O)COc1cccc(C(F)(F)F)c1 | - | - | - | - | - | -
COc1cccc(-c2nc3ccccc3s2)c1O | - | - | - | - | - | -
CC1=NN(c2ccc(C)cc2)C(=O)/C1=C\C=C\c1ccccc1 | - | - | - | - | - | -
O=C(COC(=O)c1ccc(F)c([N+](=O)[O-])c1)NC(=O)NCc1ccccc1 | - | - | - | - | - | 33
CN(CC(=O)NCC(=O)Nc1ccc(F)cc1)CC(=O)Nc1ccc(Cl)c(C(F)(F)F)c1 | - | - | - | . | . | .
CC(NCC(O)COc1ccc(Br)cc1)c1ccccc1 (stereo unspecified) | - | - | 43 | - | - | -
O=C(/C=C/c1ccco1)Nc1cccc2cccnc12 | - | - | - | - | - | -
c1ccc2[nH]c(NN=C3CCCCCC3)nc2c1 | - | - | - | - | - | -
COc1ccccc1C(=O)Nc1sc2c(c1C#N)CCC2 | . | . | . | - | - | -
CCOc1ccc(NC(=O)CCN2CCN(S(=O)(=O)c3ccc(OC)cc3)CC2)cc1 | - | - | - | - | - | -
C/C(=N\Nc1ccccn1)c1ccc(S(=O)(=O)NCc2ccco2)cc1 | - | - | - | - | - | -
